Several values for one entry are separate records, joined by “and”; a condition that tells them apart may be missing. Equal values may be shown once.

The text below walks through data of ChEMBL document CHEMBL1123309, “Esters and lactones of phenolic amino carboxylic acids: prodrugs for iron chelation” (J Med Chem, 1986).

For data set [1], the system named is Mus musculus. The data set can be described thus: BDF1 male mice were administered with 100 mg/kg intraperitoneally and number of survivors was determined out of 10 tested. In kind it is functional. The following applies: route intraperitoneal. In short, it runs like this: (§1)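 Male BDF1 mice were iron-loaded by transfusion of canine red cells. The cells were heparinised, washed twice in isotonic saline and heated at 50 °C for 30 min. Dosing started two days after the last transfusion, once daily for 7 consecutive days. Compounds were given in distilled water or as a fine aqueous suspension with Polysorbate 80 (2% final). Toxic signs were recorded daily and survivors counted per group.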

Data set [2] relates to Mus musculus. The data set can be described thus: BDF1 male mice were administered with 200 mg/kg intraperitoneally and percent change in iron levels was determined in Feces. In kind it is functional. The following applies: route intraperitoneal. In short, it runs like this: (§2)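 Male BDF1 mice made iron-overloaded by transfusion of washed, heat-treated (50 °C, 30 min) canine red cells. Dosing began 2 days after the last transfusion, once daily for 7 days, in distilled water or 2% Polysorbate 80 suspension. Daily group urine was collected. Pooled feces were digested in 1 N HCl (90 °C, 30 min). Liver and spleen were homogenized in saline. Iron was measured by atomic absorption and expressed as % change vs transfused controls.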

Data set [3] has as its system Mus musculus. The data set can be described thus: BDF1 male mice were administered with 100 mg/kg intraperitoneally and percent change in iron levels was determined in Liver. In kind it is functional. The following applies: route intraperitoneal. In short, it runs like this: as §2
Data set [4] relates to Mus musculus. Briefly: BDF1 male mice were administered with 200 mg/kg intraperitoneally and number of survivors was determined out of 10 tested. In kind it is functional. The following applies: route intraperitoneal. In short, it runs like this:
as §1

The test system of data set [5] is Mus musculus. The data set can be described thus: BDF1 male mice were administered with 100 mg/kg intraperitoneally and percent change in iron levels was determined in Spleen. The following applies: route intraperitoneal. Type of data set: functional. In short, it runs like this:
as §2

Data set [6] has as its system Mus musculus. The data set can be described thus: BDF1 male mice were administered with 200 mg/kg intraperitoneally and percent change in iron levels was determined in Urine. Type of data set: functional. The following applies: route intraperitoneal. In short, it runs like this: as §2
The test system of data set [7] is Mus musculus. Briefly: BDF1 male mice were administered with 100 mg/kg intraperitoneally and percent change in iron levels was determined in Feces. Type of data set: functional. The following applies: route intraperitoneal. In short, it runs like this: as §2
For data set [8], the system named is Mus musculus. The data set can be described thus: BDF1 male mice were administered with 200 mg/kg intraperitoneally and percent change in iron levels was determined in liver. In kind it is functional. The note with it: route intraperitoneal. The method, boiled down: as §2
In data set [9] the test system is Mus musculus. The data set can be described thus: BDF1 male mice were administered with 200 mg/kg intraperitoneally and percent change in iron levels was determined in Spleen. In kind it is functional. The note with it: route intraperitoneal. In short, it runs like this:
as §2

The subject of data set [10] is Mus musculus. The data set can be described thus: BDF1 male mice were administered with 100 mg/kg intraperitoneally and percent change in iron levels was determined in Urine. In kind it is functional. The note with it: route intraperitoneal. The method, boiled down:
as §2

The subject of data set [11] is Mus musculus. Briefly: BDF1 male mice were administered with 25 mg/kg orally and percent change in iron levels was determined in faeces. Type of data set: functional, Feces. The following applies: dose 100 mg/kg; route intraperitoneal; in the assay text read “100 mg/kg intraperitoneally” for “25 mg/kg orally”.
The subject of data set [12] is Mus musculus. The data set can be described thus: BDF1 male mice were administered with 100 mg/kg orally and percent change in iron levels was determined in spleen. The note with it: route intraperitoneal, in the assay text read “intraperitoneally” for “orally”. In kind it is functional. The method, boiled down:
as §2

The nature of data set [13]: First order rate constant was determined Spectrophotometrically at pH 7.5 in the presence of Fe(III).
Data set [14] deals with Mus musculus. Briefly: BDF1 male mice were administered with 25 mg/kg orally and percent change in iron levels was determined in urine. Type of data set: functional. The note with it: dose 100 mg/kg; route intraperitoneal; in the assay text read “100 mg/kg intraperitoneally” for “25 mg/kg orally”.
Data set [15] deals with Mus musculus. Briefly: BDF1 male mice were administered with 200 mg/kg orally and percent change in iron levels was determined in spleen. Type of data set: functional. The note with it: route oral. In short, it runs like this:
as §2

In data set [16] the test system is Mus musculus. Briefly: BDF1 male mice were administered with 200 mg/kg orally and percent change in iron levels was determined in faeces. Type of data set: functional, Feces. The note with it: route oral. In short, it runs like this:
as §2

A short description of data set [17]: First order rate constant was determined Titrimetrically) at pH 7.5 in the presence of Fe(III).
Data set [18] is described as follows: Half life was determined at pH 10.5 in the presence of Fe(III) Half life was determined Titrimetrically. The following applies: pH 7.5; in the assay text read “pH 7.5” for “pH 10.5”. In kind it is ADME. The method, boiled down:
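Metal and chelator were each 5 × 10⁻⁴ M. Constant pH was held with 0.05 M NaOH. Hydrolysis rate came from base consumption, with first-order kinetics.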

The test system of data set [19] is Mus musculus. Briefly: BDF1 male mice were administered with the compound and number of survivors was determined at a dose 200 mg/kg peroral out of 10 tested. The note with it: route oral. Type of data set: functional. The method, boiled down:
as §1

Data set [20] relates to Mus musculus. Briefly: BDF1 male mice were administered with 200 mg/kg orally and percent change in iron levels was determined in liver. Type of data set: functional. The following applies: route oral. In short, it runs like this: as §2
Data set [21] in a line: Half life was determined at pH 7.5 in the presence of Fe(III) Half life was determined Spectrophotometrically.
Data set [22] deals with Mus musculus. The data set can be described thus: BDF1 male mice were administered with the compound and number of survivors was determined at a dose 100 mg/kg intraperitoneally out of 10 tested. In kind it is functional. The note with it: route intraperitoneal. The method, boiled down:
as §1

Data set [23] deals with Mus musculus. Briefly: BDF1 male mice were administered with 300 mg/kg intraperitoneally and percent change in iron levels was determined in Spleen. Type of data set: functional. The note with it: route intraperitoneal. The method, boiled down:
(§3)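 Male BDF1 mice were hypertransfused with washed, heat-treated (50 °C, 30 min) canine red cells. Starting 2 days after the last transfusion, they received one ip injection daily for 7 days, in distilled water or an aqueous suspension with Polysorbate 80 (2% final). Group urine was collected every 24 h. Feces were digested in 1 N HCl (90 °C, 30 min, triplicate). Liver and spleen were homogenized. Iron was measured by atomic absorption and reported as % change vs transfused controls.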

For data set [24], the system named is Rattus norvegicus. The data set can be described thus: Percent change in iron levels was determined in feces using iron overload rat model where the route of administration is Intraperitoneal. The following applies: in vivo, ip. In kind it is ADME, organism-based.
Data set [25] relates to Mus musculus. Briefly: BDF1 male mice were administered with 300 mg/kg intraperitoneally and percent change in iron levels was determined in Feces. The following applies: route intraperitoneal. Type of data set: functional. The method, boiled down:
as §3

The test system of data set [26] is Mus musculus. The data set can be described thus: BDF1 male mice were administered with 300 mg/kg intraperitoneally and number of survivors was determined out of 10 tested. Type of data set: functional. The note with it: route intraperitoneal. The method, boiled down:
as §1

In data set [27] the test system is Rattus norvegicus. The data set can be described thus: Percent change in iron levels was determined in urine using iron overload rat model where the route of administration is Peroral. Type of data set: ADME, organism-based. The following applies: in vivo, po.
In data set [28] the test system is Mus musculus. The data set can be described thus: BDF1 male mice were administered with 300 mg/kg intraperitoneally and percent change in iron levels was determined in Urine. In kind it is functional. The following applies: route intraperitoneal. The method, boiled down:
as §3

Data set [29] in a line: Compound was evaluated for lethal dose after intraperitoneal administration using iron overload rat model. The following applies: in vivo, ip. In kind it is toxicity, organism-based.
The test system of data set [30] is Rattus norvegicus. The data set can be described thus: Percent change in iron levels was determined in urine using iron overload rat model where the route of administration is Intraperitoneal. Type of data set: ADME, organism-based. The note with it: in vivo, ip.
For data set [31], the system named is Rattus norvegicus. The data set can be described thus: Percent change in iron levels was determined in feces using iron overload rat model where the route of administration is Peroral. In kind it is ADME, organism-based. The following applies: in vivo, po.
Data set [32] relates to Mus musculus. Briefly: BDF1 male mice were administered with 300 mg/kg intraperitoneally and percent change in iron levels was determined in liver. Type of data set: functional. The note with it: route intraperitoneal. In short, it runs like this:
as §3

For the compound `O=C([O-])CN(CCN(CC(=O)[O-])c1ccccc1O)c1ccccc1O.[Na+].[Na+]`, the No. of survivors with Mus musculus [1] came to 10; with Mus musculus [4], 5. The Iron change in the data set on Mus musculus [2] is -15%; in the data set with Mus musculus [3] it was -22%; with Mus musculus [5], 7%; with Mus musculus [6], 143%; with Mus musculus [7] it was 3%; in the data set with Mus musculus [8], -22%. The results for the Iron change with Mus musculus [9] and with Mus musculus [10] were 22% and 106%, respectively.
In general, half-life refers to the time needed for the level to fall by half in the phase considered. As for `CCOC(=O)CN(CCN(CC(=O)OCC)Cc1ccccc1O)Cc1ccccc1O`, the Iron change in the data set with Mus musculus [11] was 26%; in the data set on Mus musculus [12], 4%; with Mus musculus [14], 240%; with Mus musculus [15], -34%; with Mus musculus [16], -77%; with Mus musculus [20] it was -49% and -63%. In addition, the “10E2 k1” value in data set [13] stood at 1.14 min⁻¹; in data set [17], 1.99 min⁻¹. The half-life in data set [18] was 34.8 min; in data set [21], 60.6 min. Also, the No. of survivors in the data set with Mus musculus [19] stood at 8; in the data set with Mus musculus [22], 10.
The LD50 is the dose at which mortality reaches 50%. `O=C(O)CN(Cc1ccccc1O)CC(O)CN(CC(=O)O)Cc1ccccc1O`: the Iron change in the data set with Mus musculus [23] is listed as 6%; with Rattus norvegicus [24] it was 255%; with Mus musculus [25], -32%; with Rattus norvegicus [27] it was 30%; with Mus musculus [28], 127%; in the data set with Rattus norvegicus [30], 118%. The Iron change in the data set with Rattus norvegicus [31] is given as 20%; in the data set with Mus musculus [32], -50%. For the same compound, the No. of survivors in the data set on Mus musculus [26] was found to be 10. For the same compound, in data set [29], the LD50 is not below 800 mg/kg.
